Results published in ChEMBL document CHEMBL4373653, “FgaPT2, a biocatalytic tool for alkyl-diversification of indole natural products” (Medchemcomm, 2019).
The source made the active and inactive calls. The calls are words filed in the database; no cut-off is given here.

What was measured:
[1] = test system: HCT-116; experiment: Cytotoxicity against human HCT116 cells incubated for 48 hrs by Celltiter-blue assay; assay type: cell-based; settings: HCT-116, 48 h
In short: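 HCT-116 cells, 2.0e3 per well in McCoy's medium, grown 24 h. A baseline CellTiter-Blue reading (90 min, 37 °C; ex 544/em 590 nm) was taken at treatment. Serial dilutions were added at 4X in medium and incubated 48 h, then read again with CellTiter-Blue. Growth was expressed relative to untreated cells, four-parameter dose-response fit to IC50, n = 2, Taxol internal control.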

[2] = target: T1, Tryptophan dimethylallyltransferase (Neosartorya fumigata (strain ATCC MYA-4609 / Af293 / CBS 101355 / FGSCA1100) (Aspergillus fumigatus)) (UniProt Q50EL0); experiment: Substrate activity at recombinant N-terminal His6-fusion tagged Aspergillus fumigatus FgaPT2 expressed in Escherichia coli BL21 (DE3) assessed as alkylation of L-tryptophan by measuring product formation at pH 7.5 in Tris buffer after 16 hrs by RP-HPLC analysis
T1 sequence (whole entry): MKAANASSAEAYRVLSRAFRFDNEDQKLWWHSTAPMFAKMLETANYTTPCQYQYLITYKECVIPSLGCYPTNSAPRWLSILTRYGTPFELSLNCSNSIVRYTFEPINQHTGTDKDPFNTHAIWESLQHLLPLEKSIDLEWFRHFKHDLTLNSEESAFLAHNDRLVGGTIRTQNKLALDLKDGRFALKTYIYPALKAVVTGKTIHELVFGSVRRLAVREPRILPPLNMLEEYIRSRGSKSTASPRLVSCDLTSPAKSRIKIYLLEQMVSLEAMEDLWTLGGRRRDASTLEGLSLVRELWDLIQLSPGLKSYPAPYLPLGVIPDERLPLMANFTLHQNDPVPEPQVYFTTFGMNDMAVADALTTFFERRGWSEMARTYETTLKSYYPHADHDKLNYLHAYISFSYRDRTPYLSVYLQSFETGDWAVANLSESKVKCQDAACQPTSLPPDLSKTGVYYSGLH
In short: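 The enzyme was codon-optimized and purified by Ni-NTA. Reaction: 1.2 mM alkyl-PP donor, 1 mM L-Trp, 5 μM FgaPT2 in 25 mM Tris pH 7.5, 5 mM MgCl2, 50 mM KCl, 35 °C for 16 h. It was quenched with an equal volume of methanol and centrifuged. Analysis was by RP-HPLC (C18, water/0.1% TFA–acetonitrile gradient, A254). Negative controls omitted the enzyme or the donor.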

[3] = substrate: O=P(O)(O)OP(=O)(O)OCc1ccc(F)cc1; settings: Aspergillus fumigatus Af293
[4] = substrate: O=P(O)(O)OP(=O)(O)OCc1ccc(Br)cc1; settings: Aspergillus fumigatus Af293
[5] = substrate: CC/C(C)=C/COP(=O)(O)OP(=O)(O)O; settings: Aspergillus fumigatus Af293
[6] = substrate: O=P(O)(O)OP(=O)(O)OCC=C1CCCCC1; settings: Aspergillus fumigatus Af293
[7] = substrate: O=P(O)(O)OP(=O)(O)OCc1ccc(Cl)cc1; settings: Aspergillus fumigatus Af293
[8] = substrate: C/C=C/C=C(\C)COP(=O)(O)OP(=O)(O)O; settings: Aspergillus fumigatus Af293
[9] = substrate: C/C(Cl)=C/COP(=O)(O)OP(=O)(O)O; settings: Aspergillus fumigatus Af293
[10] = substrate: C/C=C/COP(=O)(O)OP(=O)(O)O; settings: Aspergillus fumigatus Af293
[11] = substrate: CC(C)=C/C=C/COP(=O)(O)OP(=O)(O)O; settings: Aspergillus fumigatus Af293
[12] = substrate: COc1ccccc1COP(=O)(O)OP(=O)(O)O; settings: Aspergillus fumigatus Af293
[13] = substrate: C=C/C=C(\C)COP(=O)(O)OP(=O)(O)O; settings: Aspergillus fumigatus Af293
[14] = substrate: O=P(O)(O)OP(=O)(O)OCC1=CCCCC1; settings: Aspergillus fumigatus Af293
[15] = substrate: C=C/C=C/COP(=O)(O)OP(=O)(O)O; settings: Aspergillus fumigatus Af293
[16] = substrate: O=P(O)(O)OP(=O)(O)OCC=C1CCCC1; settings: Aspergillus fumigatus Af293
[17] = substrate: COc1cccc(COP(=O)(O)OP(=O)(O)O)c1; settings: Aspergillus fumigatus Af293
[18] = substrate: CCC(=CCOP(=O)(O)OP(=O)(O)O)CC; settings: Aspergillus fumigatus Af293
[19] = substrate: O=P(O)(O)OP(=O)(O)OCc1ccccc1; settings: Aspergillus fumigatus Af293
[20] = substrate: O=P(O)(O)OP(=O)(O)OCc1ccc(F)cc1; settings: Aspergillus fumigatus Af293; remark: listed apart in the source
[21] = substrate: O=P(O)(O)OP(=O)(O)OCc1ccc(Br)cc1; settings: Aspergillus fumigatus Af293; remark: listed apart in the source
[22] = substrate: O=P(O)(O)OP(=O)(O)OCC=C1CCCCC1; settings: Aspergillus fumigatus Af293; remark: listed apart in the source
[23] = substrate: C/C=C/COP(=O)(O)OP(=O)(O)O; settings: Aspergillus fumigatus Af293; remark: listed apart in the source
[24] = substrate: COc1ccccc1COP(=O)(O)OP(=O)(O)O; settings: Aspergillus fumigatus Af293; remark: listed apart in the source
[25] = substrate: O=P(O)(O)OP(=O)(O)OCC=C1CCCC1; settings: Aspergillus fumigatus Af293; remark: listed apart in the source
[26] = substrate: COc1cccc(COP(=O)(O)OP(=O)(O)O)c1; settings: Aspergillus fumigatus Af293; remark: listed apart in the source
[27] = substrate: CCC(=CCOP(=O)(O)OP(=O)(O)O)CC; settings: Aspergillus fumigatus Af293; remark: listed apart in the source
[28] = substrate: O=P(O)(O)OP(=O)(O)OCc1ccccc1; settings: Aspergillus fumigatus Af293; remark: listed apart in the source
[29] = substrate: O=P(O)(O)OP(=O)(O)OCc1ccc(F)cc1; settings: Aspergillus fumigatus Af293; remark: listed apart in the source
[30] = substrate: O=P(O)(O)OP(=O)(O)OCc1ccc(Br)cc1; settings: Aspergillus fumigatus Af293; remark: listed apart in the source
[31] = substrate: CC/C(C)=C/COP(=O)(O)OP(=O)(O)O; settings: Aspergillus fumigatus Af293; remark: listed apart in the source
[32] = substrate: O=P(O)(O)OP(=O)(O)OCC=C1CCCCC1; settings: Aspergillus fumigatus Af293; remark: listed apart in the source
[33] = substrate: O=P(O)(O)OP(=O)(O)OCc1ccc(Cl)cc1; settings: Aspergillus fumigatus Af293; remark: listed apart in the source
[34] = substrate: C/C=C/C=C(\C)COP(=O)(O)OP(=O)(O)O; settings: Aspergillus fumigatus Af293; remark: listed apart in the source
[35] = substrate: C/C(Cl)=C/COP(=O)(O)OP(=O)(O)O; settings: Aspergillus fumigatus Af293; remark: listed apart in the source
[36] = substrate: C/C=C/COP(=O)(O)OP(=O)(O)O; settings: Aspergillus fumigatus Af293; remark: listed apart in the source
[37] = substrate: CC(C)=C/C=C/COP(=O)(O)OP(=O)(O)O; settings: Aspergillus fumigatus Af293; remark: listed apart in the source
[38] = substrate: COc1ccccc1COP(=O)(O)OP(=O)(O)O; settings: Aspergillus fumigatus Af293; remark: listed apart in the source
[39] = substrate: C=C/C=C(\C)COP(=O)(O)OP(=O)(O)O; settings: Aspergillus fumigatus Af293; remark: listed apart in the source
[40] = substrate: O=P(O)(O)OP(=O)(O)OCC1=CCCCC1; settings: Aspergillus fumigatus Af293; remark: listed apart in the source
[41] = substrate: C=C/C=C/COP(=O)(O)OP(=O)(O)O; settings: Aspergillus fumigatus Af293; remark: listed apart in the source
[42] = substrate: O=P(O)(O)OP(=O)(O)OCC=C1CCCC1; settings: Aspergillus fumigatus Af293; remark: listed apart in the source
[43] = substrate: COc1cccc(COP(=O)(O)OP(=O)(O)O)c1; settings: Aspergillus fumigatus Af293; remark: listed apart in the source
[44] = substrate: CCC(=CCOP(=O)(O)OP(=O)(O)O)CC; settings: Aspergillus fumigatus Af293; remark: listed apart in the source
[45] = substrate: O=P(O)(O)OP(=O)(O)OCc1ccccc1; settings: Aspergillus fumigatus Af293; remark: listed apart in the source
[46] = substrate: C/C(Br)=C/COP(=O)(O)OP(=O)(O)O; settings: Aspergillus fumigatus Af293

Molecule: CC/C(C)=C/Cc1ccc2[nH]c3c4[nH]c5ccccc5c4c4c(c3c2c1)C(=O)NC4O (stereo not given)
- IC50 [1]: 38 µM

Molecule: COc1ccc(COP(=O)(O)OP(=O)(O)O)c(OC)c1
- Activity [2]: inactive

Molecule: Cc1ccc(COP(=O)(O)OP(=O)(O)O)cc1
- Activity [2]: inactive

Molecule: O=C1NC(O)c2c1c1c3cc(CC4=CCCCC4)ccc3[nH]c1c1[nH]c3ccccc3c21 (stereo not given)
- IC50 [1]: 61 µM

Molecule: O=C1NC(O)c2c1c1c3cc(CC=C4CCCC4)ccc3[nH]c1c1[nH]c3ccccc3c21 (stereo not given)
- IC50 [1]: 58 µM

Molecule: COc1cc(COP(=O)(O)OP(=O)(O)O)cc(OC)c1OC
- Activity [2]: inactive

Molecule: O=P(O)(O)OP(=O)(O)OCc1cc(F)cc(F)c1
- Activity [2]: inactive

Molecule: COc1ccc(COP(=O)(O)OP(=O)(O)O)cc1
- Activity [2]: inactive

Molecule: O=[N+]([O-])c1ccc(COP(=O)(O)OP(=O)(O)O)cc1
- Activity [2]: inactive

Molecule: CC(=O)COP(=O)(O)OP(=O)(O)O
- Activity [2]: inactive

Molecule: C=C(C)COP(=O)(O)OP(=O)(O)O
- Activity [2]: inactive

Molecule: CC(C)=CCc1ccc2[nH]c3c4[nH]c5ccccc5c4c4c(c3c2c1)C(=O)NC4O (stereo not given)
- IC50 [1]: 62 µM

Molecule: COc1ccc(COP(=O)(O)OP(=O)(O)O)cc1OC
- Activity [2]: inactive

Molecule: CCC(=CCc1ccc2[nH]c3c4[nH]c5ccccc5c4c4c(c3c2c1)C(=O)NC4O)CC (stereo not given)
- IC50 [1]: 35 µM

Molecule: O=C1NC(O)c2c1c1c3cc(CC=C4CCCCC4)ccc3[nH]c1c1[nH]c3ccccc3c21 (stereo not given)
- IC50 [1]: 31 µM

Molecule: O=C1NC(O)c2c1c1c3ccccc3[nH]c1c1[nH]c3ccccc3c21 (stereo not given)
- IC50 [1]: 11 µM

B1: Tryptophan dimethylallyltransferase (Neosartorya fumigata (strain ATCC MYA-4609 / Af293 / CBS 101355 / FGSCA1100) (Aspergillus fumigatus)), Q50EL0 (protein)
chain: MKAANASSAEAYRVLSRAFRFDNEDQKLWWHSTAPMFAKMLETANYTTPCQYQYLITYKECVIPSLGCYPTNSAPRWLSILTRYGTPFELSLNCSNSIVRYTFEPINQHTGTDKDPFNTHAIWESLQHLLPLEKSIDLEWFRHFKHDLTLNSEESAFLAHNDRLVGGTIRTQNKLALDLKDGRFALKTYIYPALKAVVTGKTIHELVFGSVRRLAVREPRILPPLNMLEEYIRSRGSKSTASPRLVSCDLTSPAKSRIKIYLLEQMVSLEAMEDLWTLGGRRRDASTLEGLSLVRELWDLIQLSPGLKSYPAPYLPLGVIPDERLPLMANFTLHQNDPVPEPQVYFTTFGMNDMAVADALTTFFERRGWSEMARTYETTLKSYYPHADHDKLNYLHAYISFSYRDRTPYLSVYLQSFETGDWAVANLSESKVKCQDAACQPTSLPPDLSKTGVYYSGLH
- kcat [3]: 0.0046 s⁻¹
- kcat [4]: 0.00223 s⁻¹
- kcat [5]: 0.165 s⁻¹
- kcat [6]: 0.0533 s⁻¹
- kcat [7]: 0.00327 s⁻¹
- kcat [8]: 0.282 s⁻¹
- kcat [9]: 0.0217 s⁻¹
- kcat [10]: 0.0095 s⁻¹
- kcat [11]: 0.467 s⁻¹
- kcat [12]: 0.0322 s⁻¹
- kcat [13]: 0.337 s⁻¹
- kcat [14]: 0.00267 s⁻¹
- kcat [15]: 0.433 s⁻¹
- kcat [16]: 0.084 s⁻¹
- kcat [17]: 0.00283 s⁻¹
- kcat [18]: 0.108 s⁻¹
- kcat [19]: 0.0227 s⁻¹
- Km [20]: 400 µM
- Km [21]: 320 µM
- Km [22]: 1400 µM
- Km [23]: 140 µM
- Km [24]: 570 µM
- Km [25]: 310 µM
- Km [26]: 730 µM
- Km [27]: 370 µM
- Km [28]: 220 µM
- kcat/Km [29]: 11.5 M⁻¹ s⁻¹
- kcat/Km [30]: 7 M⁻¹ s⁻¹
- kcat/Km [31]: 350 M⁻¹ s⁻¹
- kcat/Km [32]: 36.7 M⁻¹ s⁻¹
- kcat/Km [33]: 7.67 M⁻¹ s⁻¹
- kcat/Km [34]: 200 M⁻¹ s⁻¹
- kcat/Km [35]: 41.7 M⁻¹ s⁻¹
- kcat/Km [36]: 65 M⁻¹ s⁻¹
- kcat/Km [37]: 433 M⁻¹ s⁻¹
- kcat/Km [38]: 56.7 M⁻¹ s⁻¹
- kcat/Km [39]: 267 M⁻¹ s⁻¹
- kcat/Km [40]: 16.7 M⁻¹ s⁻¹
- kcat/Km [41]: 650 M⁻¹ s⁻¹
- kcat/Km [42]: 267 M⁻¹ s⁻¹
- kcat/Km [43]: 3.83 M⁻¹ s⁻¹
- kcat/Km [44]: 283 M⁻¹ s⁻¹
- kcat/Km [45]: 103 M⁻¹ s⁻¹
- kcat/Km [46]: 21.7 M⁻¹ s⁻¹
